Results: ChEMBL document CHEMBL3853279, “Tadehaginosides A-J, Phenylpropanoid Glucosides from Tadehagi triquetrum, Enhance Glucose Uptake via the Upregulation of PPARγ and GLUT-4 in C2C12 Myotubes” (J Nat Prod, 2016)
Calls of active or inactive are those of the source. The rule behind the calls is not given here.

How the values were obtained:
[1] = target: T1, Peroxisome proliferator-activated receptor gamma (Mus musculus) (UniProt P37238); assay: Transactivation of PPARgamma in mouse C2C12 cells assessed as increase in GLUT-4 mediated 2-NBDG uptake at 10 uM after 6 hrs by fluorescence assay; type: cell-based
T1 sequence (whole entry): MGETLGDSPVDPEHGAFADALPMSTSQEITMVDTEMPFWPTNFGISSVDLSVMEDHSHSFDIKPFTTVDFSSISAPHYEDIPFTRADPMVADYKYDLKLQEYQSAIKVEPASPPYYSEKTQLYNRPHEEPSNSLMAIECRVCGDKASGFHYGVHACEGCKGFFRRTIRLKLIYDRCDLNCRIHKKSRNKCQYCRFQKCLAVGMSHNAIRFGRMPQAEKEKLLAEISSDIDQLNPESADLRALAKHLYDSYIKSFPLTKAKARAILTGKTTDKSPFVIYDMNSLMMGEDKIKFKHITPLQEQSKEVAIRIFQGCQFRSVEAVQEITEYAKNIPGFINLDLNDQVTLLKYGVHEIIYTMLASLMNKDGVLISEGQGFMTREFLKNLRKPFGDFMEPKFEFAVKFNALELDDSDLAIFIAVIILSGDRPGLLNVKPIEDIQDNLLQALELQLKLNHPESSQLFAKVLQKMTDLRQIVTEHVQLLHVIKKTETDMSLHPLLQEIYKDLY
Procedure, shortened: (§1)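 Uptake was run in C2C12 myotubes (4 days in DMEM/1% FBS) kept in serum-free DMEM. 2-NBDG 10 μM and compound (DMSO solution) were added together for the stated time. Medium was then discarded, and cells were washed twice with PBS and scraped in ice-cold PBS. Cell-associated 2-NBDG was read by fluorescence at Ex/Em 475/550 nm, under basal or insulin-stimulated conditions.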

[2] = target: T1, Peroxisome proliferator-activated receptor gamma (Mus musculus); assay: Transactivation of PPARgamma in mouse C2C12 cells assessed as increase in GLUT-4 mediated 2-NBDG uptake at 4 hrs by fluorescence assay; type: cell-based; procedure, shortened: as §1
[3] = target: T1, Peroxisome proliferator-activated receptor gamma (Mus musculus); assay: Transactivation of PPARgamma in mouse C2C12 cells at 1 to 10 uM after 24 hrs by DR-1 luciferase reporter gene assay; type: cell-based
Procedure, shortened: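 C2C12 myotubes were transiently co-transfected with a DR-1 luciferase reporter and a PPARγ expression vector. Six hours after transfection, the medium was replaced with fresh medium containing the agonist. Luciferase activity was measured 24 h later by kit assay.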

Mus musculus = species on record: Mus musculus; assay: Cytotoxicity against mouse C2C12 cells assessed as cell viability at 1 to 20 uM after 4 hrs by MTT assay; type: toxicity, cell-based; settings: c2c12, 4 h
Procedure, shortened: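 C2C12 myoblasts differentiated to myotubes in DMEM with 1% FBS, changed daily for 4 days, then seeded in 96-well plates. Cells were exposed to test compound for 4 h, with digitonin 100 μg/mL as positive control. MTT reagent was added, then DMSO, and absorbance was read at 565 nm as viability.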

[4] = target: T1, Peroxisome proliferator-activated receptor gamma (Mus musculus); assay: Transactivation of PPARgamma in mouse C2C12 cells assessed as increase in GLUT-4 mediated insulin-induced 2-NBDG uptake at 4 hrs by fluorescence assay; type: cell-based; procedure, shortened: as §1
[5] = target: T1, Peroxisome proliferator-activated receptor gamma (Mus musculus); assay: Transactivation of PPARgamma in mouse C2C12 cells assessed as increase in GLUT-4 mediated 2-NBDG uptake at 10 uM after 2 to 8 hrs by fluorescence assay; type: cell-based; procedure, shortened: as §1
[6] = target: T1, Peroxisome proliferator-activated receptor gamma (Mus musculus); assay: Transactivation of PPARgamma in mouse C2C12 cells assessed as increase in GLUT-4 levels in at 1 to 10 uM after 6 hrs by ELISA; type: cell-based
Procedure, shortened: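 Myotubes were differentiated from C2C12 myoblasts over 4 days in DMEM plus 1% FBS, then treated 6 h in serum-free DMEM at 1 and 10 μM, with rosiglitazone 10 μM as reference. Cells were PBS-washed and lysed, and lysates were spun 20 min at 13000g, 4 °C. GLUT-4 in the supernatant was quantified by mouse GLUT-4 ELISA.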

[7] = target: T1, Peroxisome proliferator-activated receptor gamma (Mus musculus); assay: Transactivation of PPARgamma in mouse C2C12 cells assessed as increase in GLUT-4 mediated 2-NBDG uptake at 5 to 20 uM at 4 hrs by fluorescence assay; type: cell-based; procedure, shortened: as §1

| Activity [1] | Compound | other results |
| --- | --- | --- |
| Active | O=C(/C=C/c1ccc(O)cc1)O[C@H]1[C@H](Oc2cc(O)cc(O)c2)O[C@H](CO)[C@@H](O)[C@@H]1O | – |
| Active | O=C(/C=C\c1ccc(O)cc1)O[C@H]1[C@H](Oc2cc(O)cc(O)c2)O[C@H](CO)[C@@H](O)[C@@H]1O | – |
| Active | CC(=O)c1c(O)cc(O)cc1O[C@@H]1O[C@H](COC(=O)/C=C\c2ccc(O)cc2)[C@@H](O)[C@H](O)[C@H]1O | – |
| Active | O=C(/C=C/c1ccc(O)cc1)O[C@H]1[C@H](O)[C@@H](O)[C@H](Oc2cc(O)cc(O)c2)O[C@@H]1CO | – |
| Active | O=C(/C=C/c1ccc(O)cc1)OC[C@H]1O[C@@H](Oc2cc(O)cc(O)c2)[C@H](O)[C@@H](O)[C@@H]1O | – |
| Active | O=C(OC[C@H]1O[C@@H](Oc2cc(O)cc(O)c2)[C@H](O)[C@@H](O)[C@@H]1O)[C@H]1[C@H](c2ccc(O)cc2)[C@H](C(=O)OC[C@H]2O[C@@H](Oc3cc(O)cc(O)c3)[C@H](O)[C@@H](O)[C@@H]2O)[C@H]1c1ccc(O)cc1 | Activity [2]: Dose-dependent effect; Activity [3]: Active; Activity (Mus musculus): Non-Toxic; Activity [4]: Dose-dependent effect; Activity [5]: Active; Activity [6]: Active; Activity [7]: Active |
| Active | CC(=O)c1c(O)cc(O)cc1O[C@@H]1O[C@H](COC(=O)/C=C/c2ccc(O)cc2)[C@@H](O)[C@H](O)[C@H]1O | – |
| Active | O=C(OC[C@H]1O[C@@H](Oc2cc(O)cc(O)c2)[C@H](O)[C@@H](O)[C@@H]1O)[C@H]1[C@H](C(=O)OC[C@H]2O[C@@H](Oc3cc(O)cc(O)c3)[C@H](O)[C@@H](O)[C@@H]2O)[C@H](c2ccc(O)cc2)[C@H]1c1ccc(O)cc1 | – |
| Active | O=C(/C=C/c1ccc(O)cc1)O[C@@H]1[C@@H](O)[C@H](Oc2cc(O)cc(O)c2)O[C@H](CO)[C@H]1O | – |
